Tests used:
[1] = system: L5178Y; assay: Antiproliferative activity against mouse L5178Y cells assessed as reduction in cell viability incubated for 72 hrs by MTT assay; format: functional, cell-based
How it was run: (§1)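 Parental L5178Y or human ABCB1-transfected L5178Y MDR subline kept under 60 ng mL−1 colchicine selection; McCoy's 5A, 10% heat-inactivated horse serum, 37 °C. 6 × 10^3 cells/well exposed to 2-fold serial dilutions from 100 μM for 72 h. MTT 4 h, SDS overnight, OD 540/630 nm. Triplicate; IC50 from curve fitting, mean ± SD.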

[2] = system: L5178Y; assay: Reversal of multidrug resistance in multidrug resistant mouse L5178Y cells transfected with human ABCB1 assessed as reduction in cell viability incubated for 72 hrs by MTT assay; format: functional, cell-based; how it was run: as §1
[3] = Resistance ratio of IC50 for antiproliferative activity against multidrug resistant mouse L5178Y cells transfected with human ABCB1 to IC50 for antiproliferative activity against mouse L5178Y cells; format: functional
How it was run: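 RR = IC50(MDR)/IC50(PAR), IC50s from the 72 h MTT assay: 2-fold dilutions from 100 μM, 6 × 10^3 cells/well, triplicate. Collateral sensitivity taken as RR < 0.5; RR < 1 counted as selectivity toward resistant cells.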

[4] = target: T1, ATP-dependent translocase ABCB1 (Homo sapiens, UniProt P08183); assay: Modulation of human P-gp transfected in mouse L5178Y cells assessed as change in Rhodamine-123 efflux by measuring fluorescence activity ratio at 2 uM pretreated for 10 mins followed by Rhodamine-123 challenge for 20 mins by flow cytometry relative to parental mouse L5178Y cells; format: cell-based; conditions: 0.5 h, time 30 min
T1 sequence (P08183 whole entry): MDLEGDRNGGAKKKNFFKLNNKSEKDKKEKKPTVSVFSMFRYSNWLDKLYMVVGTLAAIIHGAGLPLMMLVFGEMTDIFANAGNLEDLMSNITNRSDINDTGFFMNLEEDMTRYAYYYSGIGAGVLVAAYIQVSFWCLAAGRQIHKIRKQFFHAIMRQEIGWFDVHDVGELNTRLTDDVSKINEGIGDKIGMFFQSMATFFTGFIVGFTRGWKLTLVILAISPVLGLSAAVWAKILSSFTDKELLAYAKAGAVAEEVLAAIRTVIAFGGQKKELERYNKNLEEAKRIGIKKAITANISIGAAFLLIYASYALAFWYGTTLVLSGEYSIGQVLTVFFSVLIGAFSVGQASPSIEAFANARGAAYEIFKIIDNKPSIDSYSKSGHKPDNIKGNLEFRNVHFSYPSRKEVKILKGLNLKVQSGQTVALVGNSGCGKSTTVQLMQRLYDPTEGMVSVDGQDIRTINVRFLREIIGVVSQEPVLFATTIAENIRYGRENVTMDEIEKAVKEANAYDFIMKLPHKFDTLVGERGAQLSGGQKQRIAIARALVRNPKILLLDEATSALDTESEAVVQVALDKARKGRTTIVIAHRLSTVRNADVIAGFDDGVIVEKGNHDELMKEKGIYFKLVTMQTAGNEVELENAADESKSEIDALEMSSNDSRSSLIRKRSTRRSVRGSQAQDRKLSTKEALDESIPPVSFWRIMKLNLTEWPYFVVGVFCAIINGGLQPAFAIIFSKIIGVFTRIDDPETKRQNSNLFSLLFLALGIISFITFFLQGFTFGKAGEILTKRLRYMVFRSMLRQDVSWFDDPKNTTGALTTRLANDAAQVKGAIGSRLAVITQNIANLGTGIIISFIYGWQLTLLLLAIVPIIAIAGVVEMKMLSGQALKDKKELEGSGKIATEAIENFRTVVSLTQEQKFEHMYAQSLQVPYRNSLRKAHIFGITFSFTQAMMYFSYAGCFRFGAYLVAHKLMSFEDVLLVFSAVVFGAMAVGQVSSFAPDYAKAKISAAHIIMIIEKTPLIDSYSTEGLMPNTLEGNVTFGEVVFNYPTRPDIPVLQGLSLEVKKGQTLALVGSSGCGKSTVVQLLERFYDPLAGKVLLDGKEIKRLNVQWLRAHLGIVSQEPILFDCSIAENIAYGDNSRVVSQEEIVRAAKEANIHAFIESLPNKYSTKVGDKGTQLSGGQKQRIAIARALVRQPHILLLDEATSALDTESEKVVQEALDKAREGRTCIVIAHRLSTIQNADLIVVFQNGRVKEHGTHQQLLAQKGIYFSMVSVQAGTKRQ
How it was run: (§2)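 PAR and MDR cells at 2 × 10^6 cells/mL in serum-free McCoy's 5A. Compound given 10 min at room temperature, then rhodamine-123 (5.2 μM final) for 20 min at 37 °C. Washed twice, resuspended in PBS, mean FL-1 read by flow cytometry. FAR = (MDR treated/untreated)/(PAR treated/untreated). Verapamil 20 μM positive control, DMSO 2% solvent control.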

[5] = target: T1, ATP-dependent translocase ABCB1; assay: Modulation of human P-gp transfected in mouse L5178Y cells assessed as change in Rhodamine-123 efflux by measuring fluorescence activity ratio at 20 uM pretreated for 10 mins followed by Rhodamine-123 challenge for 20 mins by flow cytometry relative to parental mouse L5178Y cells; format: cell-based; conditions: 0.5 h, time 30 min
[6] = target: T1, ATP-dependent translocase ABCB1; assay: Modulation of human P-gp transfected in mouse L5178Y cells assessed as change in Rhodamine-123 efflux by measuring fluorescence activity ratio at 0.2 uM pretreated for 10 mins followed by Rhodamine-123 challenge for 20 mins by flow cytometry relative to parental mouse L5178Y cells; format: cell-based; conditions: 0.5 h, time 30 min; how it was run: as §2
[7] = system: L5178Y; assay: Synergistic antiproliferative activity against multidrug resistant mouse L5178Y cells transfected with human ABCB1 assessed as combination index incubated for 72 hrs in presence of doxorubicin by MTT assay; format: functional
How it was run: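 Checkerboard in MDR cells, 6 × 10^3 cells/well. Doxorubicin in serial dilutions from 8.6 μM, crossed with modifier dilutions whose start level was set from its IC50. 72 h at 37 °C under CO2, growth read by MTT. Curves fitted by the median-effect equation; CI reported at 50% inhibition, mean ± SD.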

| Structure (SMILES) | Ratio [4] | Ratio [5] | Ratio [6] | IC50 [1] | IC50 [2] | Ratio [3] | CI [7] |
| --- | --- | --- | --- | --- | --- | --- | --- |
| C=C1CC[C@@H]2[C@](C)(COC(C)=O)[C@H](OC(C)=O)CC[C@@]2(C)[C@@H]1C[C@H](NNC(=O)c1ccc(N)cc1)C1=CCOC1=O | 0.48 |  | 0.48 | 12.3 µM | 5.47 µM | 0.44 | <1 |
| C=C1CC[C@@H]2[C@](C)(COC(C)=O)[C@H](OC(C)=O)CC[C@@]2(C)[C@@H]1C[C@H](NNC(=O)c1cccnc1)C1=CCOC1=O | 0.32 |  | 0.49 | 12.5 µM | 11.8 µM | 0.94 | <1 |
| COc1cccc2c1C(=O)c1c(O)c3c(c(O)c1C2=O)C[C@@](O)(C(=O)CO)C[C@@H]3O[C@H]1C[C@H](N)[C@H](O)[C@H](C)O1 [DOXORUBICIN] |  |  |  | 0.07 µM | 6.82 µM | 95.43 |  |
| C=C1CC[C@@H]2[C@](C)(COC(C)=O)[C@H](OC(C)=O)CC[C@@]2(C)[C@@H]1C[C@H](NNC(=S)NC(C)(C)C)C1=CCOC1=O | 1.2 | 43.52 |  | 60.1 µM | 54.2 µM | 0.9 |  |
| C=C1CC[C@@H]2[C@](C)(COC(C)=O)[C@H](OC(C)=O)CC[C@@]2(C)[C@@H]1C[C@H](NNC(=S)Nc1ccc(C)cc1)C1=CCOC1=O | 18.86 | 60.26 |  | 36.1 µM | 47.4 µM | 1.31 |  |
| C=C1CC[C@@H]2[C@](C)(COC(C)=O)[C@H](OC(C)=O)CC[C@@]2(C)[C@@H]1C[C@H](NNC(=S)NCc1ccco1)C1=CCOC1=O | 1.27 | 31.12 |  | 50.1 µM | 71.5 µM | 1.43 |  |
| C=C1CC[C@@H]2[C@](C)(COC(C)=O)[C@H](OC(C)=O)CC[C@@]2(C)[C@@H]1C[C@H](NNC(=S)Nc1ccccc1C)C1=CCOC1=O | 1.06 | 37.12 |  | 56.9 µM | 81 µM | 1.42 |  |
| C=C1CC[C@@H]2[C@](C)(COC(C)=O)[C@H](OC(C)=O)CC[C@@]2(C)[C@@H]1C[C@H](NNC(=S)NC1CCCCC1)C1=CCOC1=O | 18.13 | 64.94 |  | 75.7 µM | 67.4 µM | 0.89 |  |
| C=C1CC[C@@H]2[C@](C)(COC(C)=O)[C@H](OC(C)=O)CC[C@@]2(C)[C@@H]1C[C@H](NNC(=O)OCc1ccc(OC)cc1)C1=CCOC1=O | 1.21 | 64.99 |  | 17.7 µM | 23.4 µM | 1.32 | <1 |
| C=C1CC[C@@H]2[C@](C)(COC(C)=O)[C@H](OC(C)=O)CC[C@@]2(C)[C@@H]1C[C@H](NNC(=S)Nc1ccc(CC)cc1)C1=CCOC1=O | 61.3 | 79.48 |  | 38.9 µM | > 100 µM |  |  |
| C=C1CC[C@@H]2[C@](C)(COC(C)=O)[C@H](OC(C)=O)CC[C@@]2(C)[C@@H]1C[C@H](NNC(=S)NC)C1=CCOC1=O | 0.88 | 41.85 |  | 44.4 µM | 51.3 µM | 1.16 |  |
| C=C1CC[C@@H]2[C@](C)(COC(C)=O)[C@H](OC(C)=O)CC[C@@]2(C)[C@@H]1C[C@H](NNc1ccc(Br)cn1)C1=CCOC1=O | 16.12 |  | 2.34 | 20.6 µM | 12 µM | 0.58 | 0.21 |

The next lines start with results.

| Ratio [4] | Ratio [5] | Ratio [6] | Structure (SMILES) | IC50 [1] | IC50 [2] | Ratio [3] | CI [7] |
| --- | --- | --- | --- | --- | --- | --- | --- |
| 1.95 | 38.65 |  | C=C1CC[C@@H]2[C@](C)(COC(C)=O)[C@H](OC(C)=O)CC[C@@]2(C)[C@@H]1C/C=C1/C(=O)OC[C@H]1OC(C)=O | 13.3 µM | 19.2 µM | 1.45 |  |
| 1.03 | 79.33 |  | C=C1CC[C@@H]2[C@](C)(COC(C)=O)[C@H](OC(C)=O)CC[C@@]2(C)[C@@H]1C[C@H](NNC(=S)Nc1ccccc1F)C1=CCOC1=O | 52.6 µM | 70 µM | 1.33 |  |
| 2.27 |  | 0.37 | C=C1CC[C@@H]2[C@](C)(COC(C)=O)[C@H](OC(C)=O)CC[C@@]2(C)[C@@H]1C[C@H](NNC(=O)c1ccc(C(F)(F)F)cc1)C1=CCOC1=O | 6.74 µM | 11.8 µM | 1.75 | <1 |
| 1.71 | 57.14 |  | C=C1CC[C@@H]2[C@](C)(COC(C)=O)[C@H](OC(C)=O)CC[C@@]2(C)[C@@H]1C[C@H](NNC(=S)NCc1ccccc1)C1=CCOC1=O | 66.9 µM | 67.6 µM | 1.01 |  |
| 58.18 | 61.3 |  | C=C1CC[C@@H]2[C@](C)(COC(C)=O)[C@H](OC(C)=O)CC[C@@]2(C)[C@@H]1C[C@H](NNC(=S)N(C)C)C1=CCOC1=O | 29.1 µM | 40.9 µM | 1.4 |  |
| 1.37 | 50.23 |  | C=C1CC[C@@H]2[C@](C)(COC(C)=O)[C@H](OC(C)=O)CC[C@@]2(C)[C@@H]1C[C@H](NNC(=S)NCCN1CCOCC1)C1=CCOC1=O | 61.5 µM | 58.7 µM | 0.96 |  |
| 7.9 | 55.07 |  | C=C1CC[C@@H]2[C@](C)(COC(C)=O)[C@H](OC(C)=O)CC[C@@]2(C)[C@@H]1C[C@H](NNC(=S)Nc1ccccc1)C1=CCOC1=O | 51.7 µM | > 100 µM |  |  |
| 3.36 |  | 1.56 | C=C1CC[C@@H]2[C@](C)(COC(C)=O)[C@H](OC(C)=O)CC[C@@]2(C)[C@@H]1C[C@H](NNC(=O)c1ccc(Cl)cc1)C1=CCOC1=O | 14.2 µM | 9.04 µM | 0.64 | <1 |
| 27.27 | 51.95 |  | C=C1CC[C@@H]2[C@](C)(COC(C)=O)[C@H](OC(C)=O)CC[C@@]2(C)[C@@H]1C[C@H](NNC(=S)Nc1ccc([N+](=O)[O-])cc1)C1=CCOC1=O | 16.1 µM | 54.8 µM | 3.4 |  |
| 1.89 |  | 0.54 | C=C1CC[C@@H]2[C@](C)(COC(C)=O)[C@H](OC(C)=O)CC[C@@]2(C)[C@@H]1C[C@H](NNC(=O)c1cccs1)C1=CCOC1=O | 15.5 µM | 15 µM | 0.96 | <1 |
| 4.28 |  | 2.32 | C=C1CC[C@@H]2[C@](C)(COC(C)=O)[C@H](OC(C)=O)CC[C@@]2(C)[C@@H]1C[C@H](NNC(=O)c1ccco1)C1=CCOC1=O | 11.1 µM | 15.3 µM | 1.38 | <1 |
| 0.96 | 0.82 |  | C=C1CC[C@@H]2[C@](C)(CO)[C@H](O)CC[C@@]2(C)[C@@H]1C/C=C1/C(=O)OC[C@H]1O [ANDROGRAPHOLIDE] | 14.5 µM | 15 µM | 1.03 | <1 |
| 5.19 |  | 1.63 | C=C1CC[C@@H]2[C@](C)(COC(C)=O)[C@H](OC(C)=O)CC[C@@]2(C)[C@@H]1C[C@@H](NNC(=O)c1ccc(C(F)(F)F)cc1)C1=CCOC1=O | 14.2 µM | 15.3 µM | 1.08 | <1 |
| 14.29 | 33.46 |  | C=C1CC[C@@H]2[C@](C)(COC(C)=O)[C@H](OC(C)=O)CC[C@@]2(C)[C@@H]1C[C@H](NNC(=S)Nc1cccc2ccccc12)C1=CCOC1=O | 52.9 µM | 51.3 µM | 0.97 |  |
